Test [1] is described as follows: S. cerevisiae growth inhibition in permissive medium (OD615), pilot counter-assay for S. cerevisiae lifespan shortening project, permissive growth control (AID 705;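 active = growth inhibition above 25% in both replicates, a cutoff set 3 SD above the mean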). Conditions: OD615, 24 h, at 10 µM, hits give high values. In outline:
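System: Engineered DeaD yeast | Buffer or medium: SC raffinose/galactose permissive medium | Incubation: Cells pre-grown 4 h, then 24 h compound exposure, 30 °C humidified | Measured by: Absorbance (optical density) at 615 nm | Read-out: Reduction in yeast growth (OD615)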

Test [2] in a line: S. cerevisiae growth inhibition in restrictive medium, OD615, pilot screen, restrictive growth control, yeast lifespan reduction project (AID 706;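 active = growth inhibition above a set limit, 3 SD over mean compound inhibition, in both replicates, cut at about 43% in these data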;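 also: modified DeaD lifespan yeast strain shifted to restrictive glucose medium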). To be noted: OD615, 48 h, at 10 µM, hits give high values. Summed up:
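Material: modified S. cerevisiae; Medium: glucose-based CSMM-D restrictive medium; Compound dosing: one concentration, 10 µM final, 0.25% DMSO; Incubation: 48 h compound exposure at 30 °C; Measured by: OD615.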

The nature of test [3]: doxorubicin toxicity protection in MRP-1 cells – H69AR cells, CellTiter-Glo, duplicate, MRP-1 activator project, pilot screen (AID 807;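 active = viability increase at or above a cutoff of the median across tested compounds plus 3 SD, cut at about 8.5% in these data, passing the limit was not always enough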;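 also: compound pretreatment 18-22 h then 72 h combined with doxorubicin; 0% = doxorubicin alone and 100% = vehicle without doxorubicin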). To be noted: H69AR viability with doxorubicin, CellTiter-Glo luminescence; at 10 µM; hits give high values.
Test [4] in a line: viability of HCT116 without oncogenic beta-catenin – human colon tumor cells, pilot screen (AID 823;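 active = cell viability at or below a set limit in both duplicate runs, the limit being the all-compound median minus 4 SD, cut at about 23% in these data, passing the limit was not always enough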;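 also: 0% = wells killed by 20 µM Hyamine and 100% = untreated DMSO cell wells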). Conditions: HCT116 beta-catenin knockout viability, CellTiter-Glo, 60 h; at 10 µM; hits give low values.
Test [5] in a line: viability of PTEN-null HCT116 cells – cell-based, HCT116 clonal line, CellTiter-Glo, pilot screen (AID 824;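 active = viability at or below 27.92% in each of two runs, the all-compound median minus 4 SD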;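 also: 0% = 20 µM Hyamine control and 100% = vehicle cell control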). To be noted: HCT116 PTEN-deleted viability, 60 h, at 10 µM, hits give low values.
The nature of test [6]: RAM pathway blockade in budding yeast – dse1pr::URA3 reporter, 5-FOA selection, pilot screen (AID 869;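 active = inhibition over a set limit, the all-compound mean plus 3 SD, in both replicate runs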;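 also: 0% = DMSO wells with no growth and 100% = 10 µM 1-NA-PP1 with full growth; RAM network block rescues cells from 5-FOA so hits raise OD615 growth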). Conditions: S. cerevisiae dse1pr::URA3 5-FOA growth, OD615, 2 d; at 10 µM; hits give high values; strain carries analog-sensitive mutant Cbk1 kinase.
Test [7] can be described thus: RAM signaling pathway blockade in yeast – S. cerevisiae, Pdr1DBD-CYC8 efflux-inhibited sensitized strain, primary screen (AID 1298).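 Also: 0% = DMSO untreated cells without growth and 100% = 10 µM 1-NA-PP1 full growth; higher means more yeast growth rescued from 5-FOA killing.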 Conditions: S. cerevisiae cbk1-as DSE1-URA3 strain, 5-FOA growth OD615, 2 d; at 50 µM; hits give high values.

This is an account of results in PubChem BioAssay.

Values without a mark were called inactive. Results filed as inconclusive are left out. The source made the active and inactive calls.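 The calls were made as follows, unless noted: active = RAM network inhibition above 8.4% in each of two replicates, 3 SD over the compound average; inconclusive = above 8.4% inhibition in only one replicate; inactive = 8.4% inhibition or less in each replicate.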

As for `COC(=O)c1c(-c2cccc(OC)c2)csc1N`, the growth inhibition was -8.46% in test [1] and 1.4% in test [2]. Further, the viability increase in test [3] was -4.63%. The viability in test [4] is 103%; in test [5], 100%. Further, the inhibition in test [6] was 1.37%. Further, the RAM network inhibition in test [7] was 0.9%.

In the case of `CCN1C(=O)CS/C1=N\c1nccs1`, the growth inhibition is 1.12% in test [1] and 1.68% in test [2]. In test [3], the viability increase was 0.86%. Moreover, the viability in test [4] and in test [5] was 105% throughout. For the same compound, in test [6], the inhibition is 1.64%. For the same compound, in test [7], the RAM network inhibition was -1.23%.

As for `Cc1ccc(CNC(=O)C2CCCN(c3nc4ccccc4o3)C2)cc1` (stereo unspecified), the growth inhibition is -20.4% in test [1] and -13.5% in test [2]. Also, in test [3], the viability increase was 1.29%. Further, the viability in test [4] was 101%; in test [5], 98.9%. For the same compound, the inhibition in test [6] is 0.85%. Further, in test [7], the RAM network inhibition is 5.43%.

Take `O=C(c1ccccc1)C(Sc1ncn[nH]1)c1ccccc1` (stereo unspecified): the growth inhibition in test [1] was -8.75%; in test [2], 0.305%. Besides, the viability increase in test [3] was 5.4%. Further, the figures for the viability in test [4] and in test [5] were 92.5% and 85.7%, respectively. The inhibition in test [6] is 1.1%. Besides, the RAM network inhibition in test [7] is 2.92%.

`Cc1cc(C(=O)N2CCN(c3ccccn3)CC2)no1`: the values for the growth inhibition in test [1] and in test [2] were -1.03% and 0.795%, respectively. The viability increase in test [3] is 0.33%. Also, the results for the viability in test [4] and in test [5] were 109% and 102%, respectively. Besides, the inhibition in test [6] was 1.05%. Further, the RAM network inhibition in test [7] is 2.86%.

As to `Cc1cc(C)nc(SCC(=O)Nc2ccc(S(=O)(=O)Nc3onc(C)c3C)cc2)n1`, the growth inhibition in test [1] was -5.04%; in test [2], 14%. The viability increase in test [3] was 0.95%. For the same compound, the viability in test [4] is 109%; in test [5] it was 101%. Also, in test [6], the inhibition was 0.88%. In test [7], the RAM network inhibition is -1.62%.

For `N#Cc1cccc(NC(=O)NCCc2c[nH]c3ccccc23)c1`, the results for the growth inhibition in test [1] and in test [2] were -17.4% and 1.5%, respectively. In addition, in test [3], the viability increase was -4.55%. For the same compound, the results for the viability in test [4] and in test [5] were 93.1% and 90.2%, respectively. The inhibition in test [6] is -0.125%. Moreover, the RAM network inhibition in test [7] is 4.4%.

Take `Cc1cc(C)n2c(SCC#N)nnc2n1`: the growth inhibition in test [1] was -13.1%; in test [2], -13%. In addition, the viability increase in test [3] is 0.04%. Also, the viability was 103% in test [4] and 92.2% in test [5]. For the same compound, the inhibition in test [6] is 2.84%. Further, in test [7], the RAM network inhibition was 3.94%.

In the case of `O=c1cc(-c2c(F)c(F)c(F)c(F)c2F)oc2c(F)c(F)c(F)c(F)c12`, the growth inhibition is -8.86% in test [1] and -6.48% in test [2]. Further, the viability increase in test [3] is -7%. Further, the viability in test [4] is 1.3% (active); in test [5], 1.25% (active). The inhibition in test [6] was -0.35%. For the same compound, the RAM network inhibition in test [7] was -1.25%.

With `COc1cccc(-c2cc(C(=O)Nn3cnnc3)c3ccccc3n2)c1`, the values for the growth inhibition in test [1] and in test [2] were -12.2% and -11.8%, respectively. Further, the viability increase in test [3] is -3.9%. Besides, the viability is 92.5% in test [4] and 94.6% in test [5]. Also, the inhibition in test [6] is 1.52%. In addition, in test [7], the RAM network inhibition was 3.38%.

As to `CC1CCCC(C)N1c1nnc(N)s1` (stereo unspecified), the growth inhibition in test [1] was 0.52%; in test [2], 30.8%. Moreover, in test [3], the viability increase is -1.42%. The viability is 104% in test [4] and 102% in test [5]. For the same compound, the inhibition in test [6] was 0.385%. Besides, the RAM network inhibition in test [7] was 0.17%.

As for `COc1ccc(CN2CCNC(=O)C2CC(=O)O)cc1OC` (stereo unspecified), the results for the growth inhibition in test [1] and in test [2] were -14.2% and -7.95%, respectively. Moreover, the viability increase in test [3] is 1.18%. In addition, the viability is 105% in test [4] and 101% in test [5]. Moreover, the inhibition in test [6] was 0.38%. Moreover, in test [7], the RAM network inhibition was -0.52%.

Turning to `Cn1cccc1Cc1nnc(SCC(=O)NC2CCCCC2)n1CCc1ccccc1`, the growth inhibition was 9.32% in test [1] and 23.6% in test [2]. In test [3], the viability increase was -2.17%. The viability in test [4] was 79.6%; in test [5] it was 81.5%. For the same compound, the inhibition in test [6] was 1.58%. Further, the RAM network inhibition in test [7] was 8.9%.

As to `CC(C)n1c(SCCCc2ccccc2)nc2c1c(=O)[nH]c(=O)n2C`, the growth inhibition in test [1] was -6.04%; in test [2], 4.52%. Also, the viability increase in test [3] is -0.9%. In addition, the viability in test [4] was 92.2%; in test [5], 87.5%. Besides, in test [6], the inhibition was 1.95%. In addition, the RAM network inhibition in test [7] was 8.85%.

Consider `COc1cc(C(=O)N2CCN(C(=O)C(Cc3cc(C)ccc3C)NC(C)=O)CC2)cc(OC)c1OC` (stereo unspecified), for which the figures for the growth inhibition in test [1] and in test [2] were -24.3% and -16.3%, respectively. The viability increase in test [3] was -2.13%. The viability is 97.7% in test [4] and 88.2% in test [5]. The inhibition in test [6] was 1.05%. Besides, the RAM network inhibition in test [7] is 1.42%.

For `O=C1CCCN1CC(CN1CCOCC1)Sc1nc2ccccc2c(=O)n1-c1ccccc1` (stereo unspecified), the figures for the growth inhibition in test [1] and in test [2] were -2.25% and -6.07%, respectively. Further, the viability increase in test [3] is -6.36%. In addition, the viability in test [4] was 92.1%; in test [5] it was 97.3%. Besides, in test [6], the inhibition was 1.88%. In test [7], the RAM network inhibition was 1.94%.

On to `O=C(CN1CCOc2ccccc21)NC1CC1`, for which the growth inhibition in test [1] is -8.82%; in test [2], 8.71%. Moreover, the viability increase in test [3] was -3.71%. Also, the results for the viability in test [4] and in test [5] were 88.1% and 98.8%, respectively. Besides, the inhibition in test [6] is 1.16%. In addition, the RAM network inhibition in test [7] is -0.26%.

As to `Cc1ccc2c(CC(=O)O)coc2c1C`, the growth inhibition is 3.31% in test [1] and 33.3% in test [2]. Moreover, the viability increase in test [3] was -2.01%. The figures for the viability in test [4] and in test [5] were 88% and 89.5%, respectively. Further, the inhibition in test [6] was -0.555%. Moreover, the RAM network inhibition in test [7] is -1.19%.
